Calls of active or inactive are those of the source. No cut-off for these calls is given here.
Tests used:
Plasmodium falciparum [1] = assay: Antimalarial activity against chloroquine-sensitive Plasmodium falciparum 3D7 trophozoite stage assessed as growth inhibition at 75 nM after 10 hrs by [3H]-hypoxanthine incorporation assay; type: functional, organism-based
Summary of the method: (§1)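 Synchronous 3D7 rings (~10−16 h post-invasion) or trophozoites (~24−30 h post-invasion), 0.5% parasitemia, 5% hematocrit, exposed 4, 6 or 10 h to compound or 0.04% DMSO vehicle. Cultures are washed, plated in triplicate with 0.5 μCi 3H-hypoxanthine, and incorporation is counted after ~48−72 h. Percent growth is relative to matched vehicle controls, from at least two independent experiments.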

Plasmodium falciparum [2] = assay: Antimalarial activity against chloroquine-sensitive Plasmodium falciparum 3D7 trophozoite stage assessed as growth inhibition at 150 nM after 10 hrs by [3H]-hypoxanthine incorporation assay; type: functional, organism-based; summary of the method: as §1
Plasmodium falciparum [3] = assay: Antimalarial activity against chloroquine-sensitive Plasmodium falciparum 3D7 ring stage assessed as growth inhibition at 75 nM after 10 hrs by [3H]-hypoxanthine incorporation assay; type: functional, organism-based; summary of the method: as §1
Plasmodium falciparum [4] = assay: Antimalarial activity against chloroquine-sensitive Plasmodium falciparum 3D7 ring stage assessed as growth inhibition at 150 nM after 10 hrs by [3H]-hypoxanthine incorporation assay; type: functional, organism-based; summary of the method: as §1
Plasmodium berghei [5] = assay: Antimalarial activity against chloroquine-sensitive Plasmodium berghei ANKA infected in Swiss albino mouse assessed as suppression of parasitemia at 8 mg/kg/day, ip measured on day 4 post infection by Giemsa staining relative to control; type: functional; details: route intraperitoneal
Plasmodium berghei [6] = assay: Antimalarial activity against chloroquine-sensitive Plasmodium berghei ANKA infected in ip dosed Swiss albino mouse assessed as suppression of parasitemia measured on day 4 post infection by Giemsa staining; type: functional; details: 96 h
[7] = Selectivity index, ratio of IC50 for human HEK293 cells to IC50 for chloroquine-resistant Plasmodium falciparum Dd2; type: toxicity, cell-based; details: read-out: Ratio IC50
Plasmodium falciparum [8] = assay: Antimalarial activity against chloroquine-sensitive Plasmodium falciparum 3D7 assessed as growth inhibition after 72 hrs by DAPI staining; type: functional, organism-based; details: 3D7, 72 h
Summary of the method: (§2)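 P. falciparum 3D7 or Dd2 at 2% or 3% parasitemia, 0.3% hematocrit, exposed 72 h at 37 °C, 5% CO2. Staining with DAPI plus saponin and Triton X-100, 5 h at room temperature in the dark, then confocal imaging and automated counting of parasite spots. Percent inhibition is calculated against DMSO and 2 μM artemisinin controls.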

[9] = Selectivity index, ratio of IC50 for human HEK293 cells to IC50 for chloroquine-sensitive Plasmodium falciparum 3D7; type: toxicity, cell-based; details: read-out: Ratio IC50
Plasmodium falciparum [10] = assay: Antimalarial activity against chloroquine-resistant Plasmodium falciparum Dd2 assessed as growth inhibition after 72 hrs by DAPI staining; type: functional, organism-based; details: Dd2, 72 h; summary of the method: as §2
HEK293 = assay: Cytotoxicity against human HEK293 cells assessed as growth inhibition after 72 hrs by Alamar blue assay; type: cell-based; details: HEK293, 72 h
Summary of the method: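 HEK293 adherent cells (3000/well) were incubated with compound for 72 h at 37 °C and 5% CO2. Medium was removed, then 10% Alamar Blue was added for 5−6 h. Fluorescence was read at ex 535/em 590 nm. Inhibition was normalised to DMSO and 10 μM puromycin controls. IC50 came from nonlinear variable-slope regression of % inhibition against log dose.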

HCT-116 = assay: Cytotoxicity against human HCT116 cells; type: functional, cell-based
XRS6 = assay: Cytotoxicity against Chinese hamster Xrs-6 cells; type: cell-based; details: Cricetulus griseus
[11] = molecular target: DNA topoisomerase 2-alpha (Homo sapiens) (UniProt P11388); assay: Inhibition of topoisomerase 2 by decatenation assay
DNA topoisomerase 2-alpha (Homo sapiens), sequence (P11388 whole entry): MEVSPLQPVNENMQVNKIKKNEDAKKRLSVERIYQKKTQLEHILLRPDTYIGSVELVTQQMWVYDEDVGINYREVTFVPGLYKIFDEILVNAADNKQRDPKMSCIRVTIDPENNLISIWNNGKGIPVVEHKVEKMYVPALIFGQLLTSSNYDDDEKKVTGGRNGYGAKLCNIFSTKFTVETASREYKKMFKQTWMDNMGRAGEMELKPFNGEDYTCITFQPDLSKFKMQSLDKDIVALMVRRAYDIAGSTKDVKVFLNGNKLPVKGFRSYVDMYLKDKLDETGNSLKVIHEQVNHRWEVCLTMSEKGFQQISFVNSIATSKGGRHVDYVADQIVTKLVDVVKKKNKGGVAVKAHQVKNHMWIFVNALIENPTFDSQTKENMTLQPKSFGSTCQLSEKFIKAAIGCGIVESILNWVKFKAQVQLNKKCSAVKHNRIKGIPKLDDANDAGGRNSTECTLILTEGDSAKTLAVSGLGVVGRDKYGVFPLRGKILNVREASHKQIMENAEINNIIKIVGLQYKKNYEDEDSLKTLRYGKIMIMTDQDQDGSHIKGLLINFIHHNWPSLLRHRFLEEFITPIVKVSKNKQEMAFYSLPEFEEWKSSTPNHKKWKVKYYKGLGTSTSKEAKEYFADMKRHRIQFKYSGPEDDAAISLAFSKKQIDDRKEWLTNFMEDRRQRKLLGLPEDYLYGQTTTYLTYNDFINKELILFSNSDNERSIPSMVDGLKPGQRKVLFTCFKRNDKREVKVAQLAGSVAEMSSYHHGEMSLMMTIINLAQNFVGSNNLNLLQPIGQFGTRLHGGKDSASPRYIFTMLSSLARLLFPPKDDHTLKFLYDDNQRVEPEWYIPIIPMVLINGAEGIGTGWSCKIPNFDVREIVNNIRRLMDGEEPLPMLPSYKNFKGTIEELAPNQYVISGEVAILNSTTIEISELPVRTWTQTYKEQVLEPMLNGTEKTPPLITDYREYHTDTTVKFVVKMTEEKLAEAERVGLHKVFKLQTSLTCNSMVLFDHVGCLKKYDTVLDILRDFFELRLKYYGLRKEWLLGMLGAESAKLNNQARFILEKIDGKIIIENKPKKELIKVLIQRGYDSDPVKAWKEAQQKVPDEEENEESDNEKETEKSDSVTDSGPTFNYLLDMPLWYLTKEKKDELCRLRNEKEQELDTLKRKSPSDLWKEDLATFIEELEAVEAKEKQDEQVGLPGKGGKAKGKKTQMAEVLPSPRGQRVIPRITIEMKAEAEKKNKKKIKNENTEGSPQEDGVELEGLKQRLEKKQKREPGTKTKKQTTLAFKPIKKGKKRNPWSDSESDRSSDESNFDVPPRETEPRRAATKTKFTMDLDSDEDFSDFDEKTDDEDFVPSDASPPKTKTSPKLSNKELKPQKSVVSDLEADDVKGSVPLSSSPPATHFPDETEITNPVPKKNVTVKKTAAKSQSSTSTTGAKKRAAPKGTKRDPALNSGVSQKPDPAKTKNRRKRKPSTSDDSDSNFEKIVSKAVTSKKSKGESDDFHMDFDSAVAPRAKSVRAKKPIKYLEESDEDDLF

Question: For `C[C@@H]1CC[C@H]2[C@@H](C)C(=O)O[C@@H]3O[C@@]4(C)CC[C@@H]1[C@]32OO4`, which “growth inhibition (GI)” value (Plasmodium falciparum [1]) is on record?
Answer: Active

Question: What about the “growth inhibition (GI)” value (Plasmodium falciparum [2]) of the same molecule?
Answer: Active

Question: And the “growth inhibition (GI)” value (Plasmodium falciparum [3])?
Answer: Active

Question: And the “growth inhibition (GI)” value (Plasmodium falciparum [4])?
Answer: Active

Question: What does the source list for `CCN(CC)CCCC(C)Nc1ccnc2cc(Cl)ccc12` (stereo not drawn) [CHLOROQUINE]?
Answer: Activity (Plasmodium berghei [5]): 35%; ED50 (Plasmodium berghei [6]): 1.9 mg/kg/day

Question: With `CN1CCc2cn(C)c3c2C1=CC(=O)C3=O` [DAMIRONES A] as the molecule, how does the selectivity ratio [7] read?
Answer: > 333

Question: And the IC50 (Plasmodium falciparum [8])?
Answer: 1880 nM

Question: What about the selectivity ratio [9] of the same molecule?
Answer: > 63

Question: What about the IC50 (Plasmodium falciparum [10]) of the same molecule?
Answer: 360 nM

Question: What about the IC50 (HEK293) of the same molecule?
Answer: > 120000 nM

Question: Which selectivity ratio [7] does the source give for `CN1CCc2c[nH]c3c2C1=CC(=O)C3=O` [DAMIRONES B] here?
Answer: > 32

Question: And the IC50 (Plasmodium falciparum [8])?
Answer: 12200 nM

Question: What about the selectivity ratio [9] of the same molecule?
Answer: > 10

Question: What about the IC50 (Plasmodium falciparum [10]) of the same molecule?
Answer: 3800 nM

Question: And the IC50 (HEK293)?
Answer: > 120000 nM

Question: With `Cn1cc2c3c1C(=O)C(N)=CC3=NCC2` [MAKALUVAMINE A] as the molecule, how does the IC50 (HCT-116) read?
Answer: > 170 nM

Question: What about the IC50 (XRS6) of the same molecule?
Answer: 80 nM

Question: What about the IC90 [11] of the same molecule?
Answer: 41000 nM

Question: What does the source list for `Cn1cc2ccnc3c2c1C(=O)C(N)=C3` [MAKALUVAMINE B]?
Answer: IC50 (HCT-116): > 170 nM; IC50 (XRS6): 80 nM

Question: Which results are given for `C[N+]1=C2C=C(N)C(=O)c3[nH]cc(c32)CC1` [MAKALUVAMINE C]?
Answer: IC50 (HCT-116): > 170 nM; IC50 (XRS6): 80 nM

From ChEMBL document CHEMBL2150944, “Antimalarial activity of pyrroloiminoquinones from the Australian marine sponge Zyzzya sp” (J Med Chem, 2012)
